Sampled rows, rich in hits. Any-hit rate of the full collection: about 3.5%.
Pf gametocyte – kills late stage P. falciparum gametocytes; P. falciparum stage V gametocytes, ATP luminescence, 24 h; inhibition, % at 10.9 µM; 150,000 compounds, 0.065% hits;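 active means inhibition above the mean plus 3 SD of compounds within the control limits, set per campaign, cut at about 38% in these data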;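 further: 0% = DMSO wells and 100% = medium only without gametocytes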
FLuc stim CS – affects firefly luciferase, flagging false hits in luciferase stimulation screens | P08659 | ATPlite luciferase biochemical, luminescence, 10 min; 0 = ATP-free wells, 1 = DMSO control | activation factor at 10 µM | 200,000 tested, under 10 active;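 active means luciferase activation factor, scaled between plate controls, of at least 2 with compound at 10 µM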
Target sequence (P08659 whole entry, looked up): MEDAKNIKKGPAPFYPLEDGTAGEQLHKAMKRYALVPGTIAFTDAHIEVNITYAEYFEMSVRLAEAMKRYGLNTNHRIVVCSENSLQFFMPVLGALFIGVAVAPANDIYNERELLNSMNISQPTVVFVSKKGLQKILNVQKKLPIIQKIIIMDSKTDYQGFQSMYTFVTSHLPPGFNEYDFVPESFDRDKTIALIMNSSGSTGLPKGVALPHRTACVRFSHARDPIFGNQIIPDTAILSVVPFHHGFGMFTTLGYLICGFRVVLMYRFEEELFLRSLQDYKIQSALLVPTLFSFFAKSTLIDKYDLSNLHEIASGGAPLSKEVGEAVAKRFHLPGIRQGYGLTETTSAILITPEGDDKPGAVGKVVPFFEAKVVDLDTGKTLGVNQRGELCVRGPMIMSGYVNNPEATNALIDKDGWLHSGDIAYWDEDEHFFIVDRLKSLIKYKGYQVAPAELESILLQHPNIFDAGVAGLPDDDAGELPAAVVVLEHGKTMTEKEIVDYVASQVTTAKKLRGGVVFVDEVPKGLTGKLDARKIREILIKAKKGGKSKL
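System: luciferase plus luciferin reagent, cell-free; medium: PBS as buffer for the ATP substrate; dosing: test compounds dosed from 2 mM stocks in 100% DMSO; timing: 10 min post-reagent at room temperature; measured by: luminescence measurement of luciferase light output; evaluation: luciferase activation, seen as luminescence increase over controls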
APP 5'UTR act – APP 5'UTR luciferase reporter activation; SH-SY5Y APP 5'UTR luciferase reporter, luminescence; zero percent = DMSO vehicle wells; activation, % at 2 µM; 190,000 compounds, 1% hits;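 active means activation above a set limit, based on mean plus 3 SD of controls, cut at about 140% in these data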
STAT1 activator – increases IFN-gamma driven STAT1 reporter signal; NIH 3T3 STAT1-luciferase reporter, luminescence; 100% = IFN-gamma alone, no compound; activation (% of control), % at 5.5 µM; 200,000 compounds, 2.6% hits;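 active means activation above the screen-wide mean activation plus 3 SD, cut at about 130% in these data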;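 further: raw ratio to IFN-gamma control signal so 100% means no change and 0% no light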
NF-kB neuron act – raises NF-kB expression in human neuronal cells; 190,000 compounds, 1.6% hits; fold change at 12.5 µM; NF-kB reporter expression; hits give high values; in the data active means fold change above about 3.3
FLuc inh counter – inhibits firefly luciferase, flagging false hits in luciferase inhibition screens; inhibition, % at 10 µM; P08659; 200,000 compounds, 1.5% hits; AID 1006; ATPLite firefly luciferase biochemical luminescence, 10 min;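 active means inhibition above about 50% when tested at 10 µM, limit read from the data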
STAT1 activ conf – STAT1 activation, confirmation assay | shares compounds with STAT1 activator | NIH 3T3 STAT1-luciferase reporter, IFN-gamma potentiation, luminescence; 100% = IFN-gamma EC80 alone, no compound | activation (% of control), % at 5.7 µM | 1,200 compounds, 97% hits;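 active means activation above a set limit carried over from the earlier primary STAT1 screen, cut at about 140% in these data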;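 further: simple ratio to median IFN-gamma plus DMSO wells so 0% means no light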
NFkB act – NF-kappaB activation in STAT1 activator counter-screen. shares compounds with STAT1 activator. HEK293T NF-kB luciferase reporter, TNF-alpha stimulated, luminescence; 100% = TNF-alpha with vehicle only. activation (% of control), % at 5.7 µM. 1,200 compounds, 43% hits. AID 1306;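 active means activation above the mean of solvent-only control wells plus 3 SD, set per campaign, cut at about 130% in these data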;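 further: TNF-alpha given at a submaximal dose yielding about 80% of full reporter signal; values are well signal over median control so 100% means no change and 0% no light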
STAT3 act 2 – counter-screen for STAT1 activators: human STAT3 activation; shares compounds with STAT1 activator; U3A cells STAT3-luciferase reporter, IL-6, luminescence; cells lack STAT1; 100 = IL-6 alone, no compound effect; activation (% of control), % at 5.7 µM; 1,200 compounds, 46% hits; AID 1316;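 active means activation above the solvent-only control well mean plus 3 SD, set per plate batch, cut at about 110% in these data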;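 further: 0% = no luminescence and 100% = median IL-6 plus DMSO wells; higher means more STAT3 reporter activation so hits are non-selective activators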
An asterisk follows results filed as active; . = no result given.

SMILES	Pf gametocyte	FLuc stim CS	APP 5'UTR act	STAT1 activator	NF-kB neuron act	FLuc inh counter	others
C[C@]12CCC(=O)C(O)=C1CC[C@@H]1[C@@H]2CC[C@]2(C)C(=O)CC[C@@H]12	.	1.1	-11.2	98.7	1	-6.1
Cc1ccc2nc(N3CCN(C)CC3)[nH]c2c1	.	1	15.4	133.3*	1.85	4.5
O=C(O)c1ccc(Cl)nc1	.	1	-2.9	101.6	0.98	-4.0
O=[N+]([O-])c1cc(-n2cnnn2)c(O)c([N+](=O)[O-])c1	-41.4	.	.	.	.	.
O=c1c2ccccc2nc(-c2ccccc2)n1-c1ccccc1	-4.7	.	.	.	.	.
O=c1c2ccccc2[se]n1-c1ccccc1	.	0	-18.9	89.6	1.36	96.2*
CN1C(=O)/C(=C/c2ccc(N3CCCCCC3)o2)C(=O)NC1=S	16.4	0.6	27.9	165.5*	2.4	39.9	STAT1 activ conf=212.6*;NFkB act=148.0*;STAT3 act 2=126.2*
O=S(=O)(c1ccccc1)N1CCN2CCCC2C1 (stereo unspecified)	-11.0	.	.	.	.	.
O=Cc1cn(Cc2c(F)cccc2Cl)nc1-c1ccccc1	2.6	.	.	.	.	.
CCOC(C(=O)OCC(O)CN(CC)CC)(c1ccccc1)c1ccccc1 (stereo unspecified)	.	1.1	3.5	97.7	1.28	-6.6
CC(=O)Nc1ccccc1C(=O)OCc1cccc(F)c1	-3.4	1.1	3.3	183.6*	1.04	-8.4	STAT1 activ conf=182.1*;NFkB act=124.2;STAT3 act 2=107.9
CCc1ccc(-c2nn(Cc3ccccc3)cc2C=O)cc1	-13.2	1	133.0	170.2*	4.12*	-0.6	STAT1 activ conf=157.8*;NFkB act=128.4;STAT3 act 2=121.3*
CNc1cc(Cl)c2nonc2c1[N+](=O)[O-]	.	1.1	-84.5	141.3*	0.91	-5.8
CN1CCc2nc(SCc3cccc(Br)c3)c(C#N)cc2C1	-0.1	.	.	.	.	.
CNCC(O)c1cc(OCc2ccccc2)c(OCc2ccccc2)cc1F (stereo unspecified)	-7.4	.	.	.	.	.

Screens: PubChem BioAssay, several laboratories
